Measured values from ChEMBL document CHEMBL1125010, “Relaxant activity of 4-amido-3,4-dihydro-2H-1-benzopyran-3-ols and 4-amido-2H-1-benzopyrans on guinea pig isolated trachealis” (J Med Chem, 1990).

Assays:
[1] = species: Cavia porcellus; test: Inhibition of spontaneous tone in Guinea pig tracheal spiral strips.; format: functional, Trachea
Procedure, shortened: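 Guinea pig isolated trachealis, spontaneous tone. Relaxation is compared with the response to isoprenaline. IC50 is the concentration giving 50% of the isoprenaline response, read from the dose-response curve. Reported as the geometric mean, generally of four or more determinations.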

[2] = species: Cavia porcellus; test: Intrinsic activity measured on Guinea pig tracheal spiral strips.; format: functional, Trachea
Procedure, shortened: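 Guinea pig isolated trachealis relaxation. Intrinsic activity is the compound's maximum relaxant response divided by the maximum produced by isoprenaline. Reported as an arithmetic mean.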

Work on CC1(C)C=C(N2CCCCC2=O)c2c(cccc2C(F)(F)F)O1 yielded an IC50 ([1]; Cavia porcellus, Trachea) greater than 20 µM and an Intrinsic activity [2] of 0.11.

With CC1(C)C=C(N2CCCCC2=O)c2ccc(C#N)cc2O1 the IC50 ([1]; Cavia porcellus, Trachea) was 3.96 µM and the Intrinsic activity [2] was 0.86.

For CC1(C)Oc2cc(C#N)ccc2[C@@H](N2CCCCC2=O)[C@@H]1O, the IC50 ([1]; Cavia porcellus, Trachea) was greater than 17 µM and the Intrinsic activity [2] was 0.56.

With CC1(C)C=C(N2CCCCC2=O)c2ccc(C(F)(F)F)cc2O1 the IC50 ([1]; Cavia porcellus, Trachea) was 2.97 µM and the Intrinsic activity [2] was 0.97.

With CC1(C)C=C(n2ccccc2=O)c2cnccc2O1 the IC50 ([1]; Cavia porcellus, Trachea) was 2.1 µM and the Intrinsic activity [2] was 0.93.

CC1(C)Oc2ccc(C(F)(F)F)cc2[C@@H](N2CCCCC2=O)[C@@H]1O gave an IC50 ([1]; Cavia porcellus, Trachea) of 0.058 µM and an Intrinsic activity [2] of 0.96.

In the case of CC1(C)Oc2ccc(C#N)cc2[C@@H](N2CCCCC2=O)[C@@H]1O, the IC50 ([1]; Cavia porcellus, Trachea) is reported as 0.27 µM and the Intrinsic activity [2] is reported as 0.82.

Work on CC1(C)C=C(N2CCCCC2=O)c2cc(C(F)(F)F)ccc2O1 yielded an IC50 ([1]; Cavia porcellus, Trachea) of 0.65 µM and an Intrinsic activity [2] of 0.89.

For CC1(C)C=C(n2ccccc2=O)c2c[n+]([O-])ccc2O1, the IC50 ([1]; Cavia porcellus, Trachea) was greater than 20 µM and the Intrinsic activity [2] was 0.01.

In the case of CC1(C)C=C(N2CCCC2=O)c2cnccc2O1, the IC50 ([1]; Cavia porcellus, Trachea) is reported as 6.7 µM and the Intrinsic activity [2] is reported as 0.67.

CC1(C)C=C(N2CCC2=O)c2cc(C#N)ccc2O1 was tested, and the IC50 ([1]; Cavia porcellus, Trachea) was 7.5 µM and the Intrinsic activity [2] was 0.91.

CC1(C)C=C(n2ccccc2=O)c2cc(C(F)(F)F)ccc2O1 gave an IC50 ([1]; Cavia porcellus, Trachea) of 0.056 µM and an Intrinsic activity [2] of 0.97.

Compound CCc1ccc2c(c1)[C@@H](N1CCCC1=O)[C@H](O)C(C)(C)O2 has an IC50 ([1]; Cavia porcellus, Trachea) of 2.68 µM and an Intrinsic activity [2] of 0.92.

For CCc1ccc2c(c1)OC(C)(C)[C@@H](O)[C@@H]2N1CCCCC1=O, the IC50 ([1]; Cavia porcellus, Trachea) was 2.25 µM and the Intrinsic activity [2] was 0.83.

With CC1(C)Oc2ccc(C#N)cc2[C@@H](N2CCC2=O)[C@@H]1O the IC50 ([1]; Cavia porcellus, Trachea) was greater than 20 µM.

CC1(C)Oc2ccc(C(F)(F)F)cc2[C@@H](N2CCCC2=O)[C@@H]1O was tested, and the IC50 ([1]; Cavia porcellus, Trachea) was 0.41 µM and the Intrinsic activity [2] was 0.92.

Work on CC1(C)C=C(N2CCCC2=O)c2cc(C#N)ccc2O1 yielded an IC50 ([1]; Cavia porcellus, Trachea) of 1.57 µM and an Intrinsic activity [2] of 0.91.

In the case of CC1(C)C=C(N2CCCCC2=O)c2cc(C#N)ccc2O1, the IC50 ([1]; Cavia porcellus, Trachea) is reported as 1.1 µM and the Intrinsic activity [2] is reported as 0.9.

CC1(C)Oc2ccncc2[C@@H](N2CCCCC2=O)[C@@H]1O gave an IC50 ([1]; Cavia porcellus, Trachea) of 0.66 µM and an Intrinsic activity [2] of 0.84.

With CC1(C)C=C(N2CCCC2=O)c2ccc(C(F)(F)F)cc2O1 the IC50 ([1]; Cavia porcellus, Trachea) was 5.1 µM and the Intrinsic activity [2] was 0.97.

With CC1(C)C=C(N2CCCCC2=O)c2cnccc2O1 the IC50 ([1]; Cavia porcellus, Trachea) was 2.2 µM and the Intrinsic activity [2] was 0.92.

Compound CC1(C)Oc2cccc(C(F)(F)F)c2[C@@H](N2CCCCC2=O)[C@@H]1O has an IC50 ([1]; Cavia porcellus, Trachea) greater than 20 µM and an Intrinsic activity [2] of 0.13.

Compound CC1(C)Oc2ccncc2[C@@H](n2ccccc2=O)[C@@H]1O has an IC50 ([1]; Cavia porcellus, Trachea) of 5.1 µM and an Intrinsic activity [2] of 0.81.

CC1(C)Oc2ccncc2[C@@H](N2CCCC2=O)[C@@H]1O showed an IC50 ([1]; Cavia porcellus, Trachea) of 8.6 µM and an Intrinsic activity [2] of 0.68.

CC1(C)Oc2cc(C(F)(F)F)ccc2[C@@H](N2CCCC2=O)[C@@H]1O gave an IC50 ([1]; Cavia porcellus, Trachea) of 0.73 µM and an Intrinsic activity [2] of 0.9.

Work on Cc1ccc2c(c1)[C@@H](N1CCCCC1=O)[C@H](O)C(C)(C)O2 yielded an IC50 ([1]; Cavia porcellus, Trachea) of 1.2 µM and an Intrinsic activity [2] of 0.92.

Compound Cc1ccc2c(c1)[C@@H](N1CCCC1=O)[C@H](O)C(C)(C)O2 has an IC50 ([1]; Cavia porcellus, Trachea) of 13.5 µM and an Intrinsic activity [2] of 0.62.

With CC1(C)Oc2ccc(C(F)(F)F)cc2[C@@H](n2ccccc2=O)[C@@H]1O the IC50 ([1]; Cavia porcellus, Trachea) was 0.54 µM and the Intrinsic activity [2] was 0.96.

For CC1(C)Oc2cc(C(F)(F)F)ccc2[C@@H](N2CCCCC2=O)[C@@H]1O (racemic), the IC50 [1] was 0.66 µM.

CC1(C)Oc2cc(C(F)(F)F)ccc2[C@@H](N2CCCCC2=O)[C@@H]1O (stereo in doubt; (+)24) showed an IC50 [1] of 0.36 µM and an Intrinsic activity [2] of 0.89.

Work on CC1(C)Oc2cc(C(F)(F)F)ccc2[C@@H](N2CCCCC2=O)[C@@H]1O (stereo in doubt; (-)24) yielded an IC50 [1] of 12.6 µM and an Intrinsic activity [2] of 0.69.

Work on CC(C)(C)NCC(O)c1ccc(O)c(CO)c1 (centres undefined) [ALBUTEROL] yielded an IC50 ([1]; Cavia porcellus, Trachea) of 0.018 µM and an Intrinsic activity [2] of 0.98.

In the case of Cn1c(=O)c2[nH]cnc2n(C)c1=O.Cn1c(=O)c2[nH]cnc2n(C)c1=O.NCCN [AMINOPHYLLINE], the IC50 ([1]; Cavia porcellus, Trachea) is reported as 20.1 µM and the Intrinsic activity [2] is reported as 0.54.

CC1(C)C=C(n2ccccc2=O)c2cc(C#N)ccc2O1 [BIMAKALIM] showed an IC50 ([1]; Cavia porcellus, Trachea) of 0.089 µM and an Intrinsic activity [2] of 0.93.

In the case of CC1(C)Oc2ccc(C#N)cc2C(N2CCCC2=O)C1O (centres undefined) [CROMAKALIM], the IC50 ([1]; Cavia porcellus, Trachea) is reported as 1.1 µM and the Intrinsic activity [2] is reported as 0.89.

CC1(C)Oc2ccc(C#N)cc2[C@@H](n2ccccc2=O)[C@@H]1O [EMAKALIM] was tested, and the IC50 ([1]; Cavia porcellus, Trachea) was 0.76 µM and the Intrinsic activity [2] was 0.96.

Work on COC(=O)C1=C(C)NC(C)=C(C(=O)OC)C1c1ccccc1[N+](=O)[O-] [NIFEDIPINE] yielded an IC50 ([1]; Cavia porcellus, Trachea) greater than 20 µM and an Intrinsic activity [2] of 0.49.

With CC(N/C(=N\C#N)Nc1ccncc1)C(C)(C)C (centres undefined) [PINACIDIL ANHYDROUS] the IC50 ([1]; Cavia porcellus, Trachea) was 3.63 µM and the Intrinsic activity [2] was 0.86.
